# Source: PubChem BioAssay
# Activity calls are given as the source filed them. Unless noted, no stated cut-off is given here; in the data, active means inhibition above about 30%; inactive means the rest.
# How the values were obtained:
# [1] = target: Pantothenate synthetase (Mycobacterium tuberculosis (strain ATCC 25618 / H37Rv)) (UniProt P9WIL5); assay: Coupled enzyme confirmation of inhibitors against recombinant Mtb PanC (AID 375; call rule not given here;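 further: 0% = full reaction with vehicle and 100% = no enzyme background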); conditions: coupled enzyme assay; at 10 µM, stronger effect = higher value
# Chain of Pantothenate synthetase (Mycobacterium tuberculosis (strain ATCC 25618 / H37Rv)) (P9WIL5 whole entry, looked up): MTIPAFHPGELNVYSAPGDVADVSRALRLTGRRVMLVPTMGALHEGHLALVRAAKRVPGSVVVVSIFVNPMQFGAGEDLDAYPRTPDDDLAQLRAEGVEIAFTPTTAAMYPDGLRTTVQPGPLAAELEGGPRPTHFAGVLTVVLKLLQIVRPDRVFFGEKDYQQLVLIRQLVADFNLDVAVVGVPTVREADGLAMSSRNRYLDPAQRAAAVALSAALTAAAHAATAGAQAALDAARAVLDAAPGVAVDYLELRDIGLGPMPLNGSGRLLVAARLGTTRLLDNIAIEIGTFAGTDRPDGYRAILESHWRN
# [2] = reduced viability of SK-BR-3 breast cancer cells – cell-based, 24 h, human, pilot screen (AID 572;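 active means viability at or below 10% of carrier control in both of two separate runs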;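 further: compound exposure lasted between 18 and 24 h rather than exactly 24 h; 100% = carrier-treated control wells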); conditions: SK-BR-3 viability, CellTiter-Glo luminescence, at 10 µM, stronger effect = lower value
# [3] = HUVEC growth inhibition – cell-based, human, primary screen (AID 575;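 active means viability at or below 30% in both replicate assays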;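 further: 100% = median of untreated cell wells with 0.1% DMSO on each plate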); conditions: HUVEC proliferation, CellTiter-Glo luminescence, 72 h; at 10 µM; stronger effect = lower value
# How it was run: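 Material: primary human umbilical vein endothelial cells / Schedule: 72 h exposure, 37 °C, 5% CO2, 30 min RT equilibration / Signal: ATP-based CellTiter-Glo luminescent read / Read-out basis: percent of median DMSO-control luminescence / Control set: 32 DMSO-only cell-control wells (high), 32 MePR drug-control wells (low) per plate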
# [4] = H69AR cell proliferation blockers – human, duplicate replicates, primary screen (AID 580;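 active means viability at or under a set limit in both replicates, limit being median viability minus 3 SD, cut at about 48% in these data, passing the limit was not always enough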;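 further: 100% = mean luminescence of untreated wells and 0% = no signal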); conditions: H69AR lung tumor cells viability, ATP luminescence, 72 h; at 10 µM; stronger effect = lower value
# [5] = MRP1 drug-resistance reversers in H69AR cells – cell-based, doxorubicin co-treatment, pilot screen (AID 601;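 active means viability loss from added drug above about 55%, and viability with drug at most 40%, in both replicates, limit read from the data, passing the limit was not always enough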); conditions: CellTiter-Glo, 72 h, at 10 µM; for differential viability (reversal): stronger effect = higher value
# [6] = yeast transport mutant growth inhibition pilot in 384-well plates, post-Golgi transport modulator project (AID 636; in the data active means inhibition above about 31%); conditions: absorbance 615 nm, about 18 h, stronger effect = higher value
# [7] = growth suppression of yeast trafficking mutant, preliminary HTS, modulators of trafficking downstream of Golgi apparatus project, 1536-format plate, OD 615 nm (AID 637); conditions: yeast transport mutant growth, absorbance 615 nm, 18 h; stronger effect = higher value
# [8] = H69AR cells + 2 uM doxorubicin, measured here: viability with 2 uM doxorubicin, stronger effect = lower value
# [9] = H69AR cells, compound alone cytotoxicity
SMILES,inhibition [1],viability [2],viability [3],viability [4],differential viability (reversal) ([5]; H69AR cells + 2 uM doxorubicin),"viability [5, 8] [%]","viability [5, 9] [%]",inhibition [6],inhibition [7]
COc1ccc(CCn2c(O)c(C=NCc3cccnc3)c(=O)[nH]c2=O)cc1OC,0% (inactive),63% (inactive),118% (inactive),95.4% (inactive),1.12% (inactive),94.3,95.4,-4.67% (inactive),1.97% (inactive)
O=C1CC[C@@]2(O)[C@H]3Cc4ccc(O)c5c4[C@@]2(CCN3CC2CC2)[C@H]1O5,4% (inactive),95% (inactive),90.6% (inactive),99.5% (inactive),11% (inactive),88.6,99.5,0.26% (inactive),2.17% (inactive)
O=C(Cn1ncc2c3ccccc3n(Cc3ccc(F)cc3)c2c1=O)N1CCC2(CC1)OCCO2,7% (inactive),86% (inactive),96% (inactive),89.2% (inactive),-9.23% (inactive),98.4,89.2,-5.41% (inactive),-2.55% (inactive)
NCC(CC(=O)O)c1ccc(Cl)cc1 (configuration not stated),0% (inactive),83% (inactive),78.3% (inactive),106% (inactive),-1.38% (inactive),107,106,-1.43% (inactive),4.67% (inactive)
CCN1c2nc3ccccn3c(=O)c2CC2(C(=O)N(C)C(=O)N(C)C2=O)C1C (configuration not stated),0% (inactive),119% (inactive),104% (inactive),96% (inactive),5.97% (inactive),90,96,-9.18% (inactive),2.9% (inactive)
c1ccc2c(c1)[nH]c1cnccc12,0% (inactive),100% (inactive),70.2% (inactive),83% (inactive),2.26% (inactive),80.7,83,-0.78% (inactive),0.5% (inactive)
CC(=NCCCN1CCOCC1)c1c(O)n(-c2ccccc2C)c(=O)[nH]c1=O,0% (inactive),100% (inactive),91.3% (inactive),92.2% (inactive),5.16% (inactive),87,92.2,-0.14% (inactive),-5% (inactive)
COc1ccc(CC[n+]2cc(/N=C(\C)[O-])on2)cc1OC,0% (inactive),146% (inactive),93.9% (inactive),92.1% (inactive),-3.11% (inactive),95.2,92.1,0.52% (inactive),4.26% (inactive)
c1ccc(Cn2ccnc2)cc1,0% (inactive),127% (inactive),84.4% (inactive),93.5% (inactive),-0.24% (inactive),93.7,93.5,0.78% (inactive),22% (inactive)
CNCC(O)c1ccc(O)cc1 (configuration not stated),0% (inactive),120% (inactive),95.6% (inactive),102% (inactive),15.7% (inactive),85.9,102,-1.82% (inactive),8.83% (inactive)
NCC1(CC(=O)O)CCCCC1,3% (inactive),105% (inactive),101% (inactive),96.8% (inactive),7.93% (inactive),88.9,96.8,-1.17% (inactive),2% (inactive)
CNCCc1c[nH]c2ccccc12,0% (inactive),127% (inactive),85.9% (inactive),84.5% (inactive),-20.1% (inactive),105,84.5,-0.39% (inactive),12% (inactive)
CC(=O)[C@@]1(O)CC[C@H]2[C@@H]3CC=C4C[C@@H](O)CC[C@]4(C)[C@H]3CC[C@@]21C,0% (inactive),89% (inactive),84.6% (inactive),89.8% (inactive),5.5% (inactive),84.3,89.8,-0.26% (inactive),4.33% (inactive)
Cc1cc(OCC(=O)O)c2c3c(c(=O)oc2c1)CCCC3,1% (inactive),132% (inactive),85.9% (inactive),84.8% (inactive),-3.02% (inactive),87.9,84.8,-4.16% (inactive),7.38% (inactive)
O=c1[nH]c2ccccc2n1CCCN1CCC(n2c(=O)[nH]c3cc(Cl)ccc32)CC1,0% (inactive),91% (inactive),97.8% (inactive),76% (inactive),-6.47% (inactive),82.5,76,-2.47% (inactive),-0.17% (inactive)
CC(C)OCCCNC(=O)c1c(N)n(Cc2cccs2)c2nc3ccccc3nc12,0% (inactive),26%,6.24% (active),61.1% (inactive),-18.8% (inactive),79.8,61.1,-2.47% (inactive),-7.33% (inactive)
CN(C)[C@@H]1C(=O)C(C(N)=O)=C(O)[C@@]2(O)C(=O)C3=C(O)c4c(O)cccc4[C@@](C)(O)[C@H]3[C@H](O)[C@@H]12,3% (inactive),115% (inactive),101% (inactive),103% (inactive),2.03% (inactive),101,103,0.52% (inactive),1.17% (inactive)

SMILES,inhibition [1],viability [2],viability [3],viability [4],differential viability (reversal) ([5]; H69AR cells + 2 uM doxorubicin),"viability [5, 8] [%]","viability [5, 9] [%]",inhibition [6],inhibition [7]
CC[C@@H](CO)NC(=O)[C@@H]1C=C2c3cccc4c3c(cn4C)C[C@H]2N(C)C1,7% (inactive),147% (inactive),96.8% (inactive),95.4% (inactive),-1.17% (inactive),96.6,95.4,1.17% (inactive),-2% (inactive)
CCOC(=O)c1cc2c(cn1)[nH]c1ccccc12,6% (inactive),122% (inactive),89.3% (inactive),88% (inactive),3.16% (inactive),84.8,88,-0.91% (inactive),-3.17% (inactive)
CCCNC(=O)c1c(N)n(Cc2ccc3c(c2)OCO3)c2nc3ccccc3nc12,0% (inactive),102% (inactive),21.8% (active),43.8% (active),6.99% (inactive),36.8,43.8,-3.2% (inactive),0.66% (inactive)
C=CCN1C(=O)C2(C(C(=O)OCC)=C(N)Oc3c2c(=O)oc2ccccc32)c2ccccc21 (configuration not stated),0% (inactive),61% (inactive),108% (inactive),98.2% (inactive),-10.5% (inactive),109,98.2,0.27% (inactive),1.45% (inactive)
C=C1CC[C@@]2(O)[C@H]3Cc4ccc(O)c5c4[C@@]2(CCN3CC2CC2)[C@H]1O5,0% (inactive),101% (inactive),95.2% (inactive),110% (inactive),14.7% (inactive),95.5,110,-1.43% (inactive),6.83% (inactive)
CC[N+]1(C)CCCC(OC(=O)C(O)(c2ccccc2)c2ccccc2)C1 (configuration not stated),0% (inactive),81% (inactive),76.8% (inactive),101% (inactive),11.1% (inactive),89.6,101,-5.71% (inactive),-3.67% (inactive)
O=C(C1CCCN(c2nnc(-n3cccc3)s2)C1)N1CCC2(CC1)OCCO2 (configuration not stated),0% (inactive),83% (inactive),109% (inactive),94.3% (inactive),12.8% (inactive),81.6,94.3,-7.33% (inactive),-5.09% (inactive)
O=C(CN1C2CCC1CC(O)(c1cccnc1)C2)Nc1ccc2c(c1)OCO2 (configuration not stated),11% (inactive),72% (inactive),90.2% (inactive),91.3% (inactive),2.46% (inactive),88.8,91.3,-6.53% (inactive),3.44% (inactive)
Cc1ccnc(-n2c(-c3ccco3)nc3ccccc3c2=O)c1,0% (inactive),105% (inactive),107% (inactive),99.8% (inactive),10.2% (inactive),89.6,99.8,-2.47% (inactive),1.15% (inactive)
CNP1(NC)=NC(C(F)(F)F)=NC(C(F)(F)F)=N1,3% (inactive),95% (inactive),124% (inactive),98.1% (inactive),6.97% (inactive),91.2,98.1,-6.99% (inactive),4.36% (inactive)
C[N+]1(C)CCN(c2ccccc2)CC1,8% (inactive),118% (inactive),95.8% (inactive),84.9% (inactive),-12.1% (inactive),97,84.9,-1.69% (inactive),0.5% (inactive)
C#CCN(C)C(C)Cc1ccccc1 (configuration not stated),5% (inactive),115% (inactive),88.3% (inactive),99.3% (inactive),-5.18% (inactive),104,99.3,-0.26% (inactive),2.33% (inactive)
COC1=CC(=O)OC(/C=C/c2ccccc2)C1 (configuration not stated),0% (inactive),124% (inactive),96.6% (inactive),87.6% (inactive),2.78% (inactive),84.8,87.6,-1.56% (inactive),-4.5% (inactive)
CN(C)[C@@H]1C(=O)C(C(N)=O)=C(O)[C@@]2(O)C(=O)C3=C(O)c4c(O)cccc4[C@@](C)(O)[C@H]3C[C@@H]12,2% (inactive),91% (inactive),102% (inactive),102% (inactive),11.8% (inactive),89.8,102,0.13% (inactive),-2% (inactive)
CC(C)[C@H]1C(=O)N2CCC[C@H]2[C@]2(O)O[C@](NC(=O)[C@@H]3C=C4c5cccc6[nH]cc(c56)C[C@H]4N(C)C3)(C(C)C)C(=O)N12,5% (inactive),104% (inactive),86.4% (inactive),104% (inactive),0.81% (inactive),103,104,-0.78% (inactive),7.17% (inactive)
CC(NC(C)(C)C)C(=O)c1cccc(Cl)c1 (configuration not stated),0% (inactive),87% (inactive),74.8% (inactive),99.5% (inactive),4.02% (inactive),95.5,99.5,-1.17% (inactive),1.67% (inactive)
